The list is not random: actives were taken first. Their share in the collection is about 2.3%.
TRPC4 block – blocks the mouse TRPC4 cation channel; HEK293 TRPC4beta/mu-opioid, DAMGO-evoked Fluo4 calcium flux; stronger effect = lower value; B-score at 10 µM; AID 2247; 0.39% of 300,000 active;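 active = B-score over 3 SD under the library average, no early fluorescence shift, positive overall ratio signal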
Target sequence (Q9QUQ5 whole entry, looked up): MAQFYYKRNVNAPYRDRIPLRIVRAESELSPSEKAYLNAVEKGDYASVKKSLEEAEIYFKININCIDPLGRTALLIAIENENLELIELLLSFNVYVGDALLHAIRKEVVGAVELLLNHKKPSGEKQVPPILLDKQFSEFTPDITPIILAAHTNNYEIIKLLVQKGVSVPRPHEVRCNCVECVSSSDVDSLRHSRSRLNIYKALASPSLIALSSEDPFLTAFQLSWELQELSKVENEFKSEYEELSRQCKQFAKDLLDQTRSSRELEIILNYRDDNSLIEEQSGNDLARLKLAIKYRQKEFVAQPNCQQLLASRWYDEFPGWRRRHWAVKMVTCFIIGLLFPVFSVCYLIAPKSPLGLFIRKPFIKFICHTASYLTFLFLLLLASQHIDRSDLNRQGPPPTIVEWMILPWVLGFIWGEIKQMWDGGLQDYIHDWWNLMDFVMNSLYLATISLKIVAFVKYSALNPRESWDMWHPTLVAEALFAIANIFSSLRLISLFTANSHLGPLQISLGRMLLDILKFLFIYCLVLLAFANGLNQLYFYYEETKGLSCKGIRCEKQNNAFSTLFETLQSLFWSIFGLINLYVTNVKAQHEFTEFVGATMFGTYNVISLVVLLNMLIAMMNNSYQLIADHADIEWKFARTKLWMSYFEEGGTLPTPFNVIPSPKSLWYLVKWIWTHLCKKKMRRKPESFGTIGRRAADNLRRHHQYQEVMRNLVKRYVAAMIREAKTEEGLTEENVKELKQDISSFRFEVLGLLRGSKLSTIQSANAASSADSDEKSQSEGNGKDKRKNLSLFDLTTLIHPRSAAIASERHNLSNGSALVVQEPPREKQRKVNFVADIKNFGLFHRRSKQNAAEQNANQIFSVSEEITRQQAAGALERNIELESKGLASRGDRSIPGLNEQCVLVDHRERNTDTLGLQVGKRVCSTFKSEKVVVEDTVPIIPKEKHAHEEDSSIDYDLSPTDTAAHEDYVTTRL
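Test system – stable TRPC4beta/mu-opioid receptor HEK293 cells · Probe or stimulus – DAMGO, a submaximal dose followed by a maximal one · Dosing – one concentration per compound · Signal – Fluo4 calcium fluorescence by kinetic imaging, 5 s 1 Hz baseline · Evaluation – per-well B score of integrated baseline-normalized Fluo4 ratio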
TRPC4 agonist – activators of mouse TRPC4 channel | Q9QUQ5 | HEK293 TRPC4beta/mu-opioid, Fluo4 calcium fluorescence; stronger effect = higher value | B-score at 10 µM | 0.49% of 310,000 active | AID 2237;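 active = B-score above 5 SD of library B-scores, and initial fluorescence ratio not above library mean plus 5 SD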;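 also: positive B-score marks a calcium rise read as TRPC4 activation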
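Technique: kinetic Fluo4 calcium fluorescence; Test system: TRPC4beta and mu-opioid receptor HEK293 stable cells; Measure: B-scored integrated calcium fluorescence ratio; Benchmarks: low control buffer alone, high control maximal DAMGO; Schedule: 45 min room-temperature Fluo4 loading, 110 s read.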
TRPC4 PAM – TRPC4 (mouse) allosteric potentiation. HEK293 TRPC4beta/mu-opioid, DAMGO EC20, Fluo-4 Ca2+ flux; stronger effect = higher value. B-score at 10 µM. 0.42% of 310,000 active;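 active = B-score of calcium response area above 5 SD of library B-scores, with initial fluorescence ratio within 5 SD of library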
TRPC6 inhibitor – mouse TRPC6 channel inhibition; AID 2553; 1.1% of 310,000 active; B-score at 10 µM; HEK293-TRPC6, membrane potential dye, ACh-evoked depolarization; stronger effect = lower value;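 active = B-score under library mean minus 3 SD, initial fluorescence not abnormally high, positive integrated signal ratio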;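 also: B-score derived from integrated fluorescence ratio over the kinetic read; more negative B-score means stronger inhibition of depolarization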
TRPC6 activator – mouse TRPC6 channel activation | 0.13% of 310,000 active | B-score at 10 µM | HEK293-TRPC6 membrane potential dye fluorescence; stronger effect = higher value | Q61143 | AID 2550;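 active = B-score of the integrated fluorescence ratio above library mean plus 3 SD, and starting fluorescence ratio within library mean plus 5 SD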;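 also: higher score means more depolarization so channel activation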
TRPC4 sel inh 2 – mouse TRPC4 off-target activity of TRPC6 inhibitors, second screen. shares compounds with TRPC6 inhibitor. HEK293 TRPC4/MOR, membrane potential dye fluorescence; channel activated by saturating DAMGO dose. inhibition, % at 10 µM. 42% of 920 active. AID 2776;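 active = compounds whose fluorescence signal differed from control wells by over 3 SD, either direction, in both duplicate plates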
TRPC4 spec – mouse TRPC4 off-target activity of TRPC6 inhibitors; HEK293 TRPC4/mu-opioid, membrane potential fluorescence; shares compounds with TRPC6 inhibitor; AID 2777; activity change, negative = inhibition, % at 10 µM; 61% of 920 active;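 active = rise or fall in signal beyond 3 SD of buffer-only wells in both replicate plates, either sign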;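 also: integrated kinetic ratio of fluorescence range over baseline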
HEK293 MPD ctr 2-1 – second check of TRPC6 inhibitor effects in parental HEK293 cells. 31% of 920 active. shares compounds with TRPC6 inhibitor. signal change vs control, % at 10 µM. parental HEK293 membrane potential dye fluorescence; maximal acetylcholine challenge after compound addition;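 active = membrane potential signal moving either way by over 3 SD of the maximum-effect control, in both duplicate plates, meaning non-specific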
HEK293 MPD ctr-1 – checks TRPC6 inhibitor effects in parental HEK293 cells. parental HEK293 membrane potential dye fluorescence. AID 2780. 60% of 920 active. shares compounds with TRPC6 inhibitor. membrane potential signal change, % at 10 µM;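 active = membrane potential signal shifting up or down by more than 3 SD of buffer-only wells, on both duplicate plates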
HEK293 MPD ctr-2 – counter-screen for TRPC6 modulators: effect in parental HEK293 cells | shares compounds with TRPC6 inhibitor | membrane potential dye fluorescence | membrane potential signal change, % at 10 µM | 51% of 2,400 active;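 active = membrane potential signal moves up or down beyond 5 SD from buffer-only wells, on both duplicate plates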
HEK293 MPD ctr 2-2 – second counter-screen for TRPC6 modulators: effect in parental HEK293 cells. shares compounds with TRPC6 inhibitor. membrane potential dye fluorescence; after compound, maximal acetylcholine stimulation. inhibition, % at 10 µM. 14% of 2,400 active. AID 488926;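 active = membrane potential signal drops by more than 5 SD from the mean control signal, in both duplicate plates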
TRPC4/MOR mod – mouse TRPC4 off-target activity of TRPC6 modulators. HEK293 TRPC4/mu-opioid, membrane potential fluorescence. percent change from control (negative = decrease, positive = increase), % at 10 µM. 69% of 2,400 active. shares compounds with TRPC6 inhibitor. AID 488927;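 active = membrane potential signal moved up or down beyond 5 SD of buffer control wells, in both duplicate plates, actives on both sides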
TRPC4 ctr inh 2 – second check of whether TRPC6 modulators also affect mouse TRPC4 | inhibition, % at 10 µM | shares compounds with TRPC6 inhibitor | 55% of 2,400 active | HEK293 TRPC4/mu-opioid, membrane potential dye fluorescence; stimulated with maximal-effect DAMGO;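 active = drop in membrane potential signal beyond 5 SD of the control wells in both duplicate plates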;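 also: TRPC4 counter screen for TRPC6 hits run under conditions tuned for TRPC6 not TRPC4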
TRPC6 block conf – confirmation of mouse TRPC6 inhibitors; HEK293-TRPC6, membrane potential dye, ACh-evoked depolarization; 43% of 3,300 active; shares compounds with TRPC6 inhibitor; inhibition, % at 10 µM;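 active = fluorescence ratio falls more than 5 SD below the full-stimulation control mean, in both duplicate runs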;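 also: integrated fluorescence ratio of peak minus minimum over baseline after agonist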
TRPC6 act conf – confirmation of mouse TRPC6 activators | shares compounds with TRPC6 inhibitor | HEK293-TRPC6 membrane potential dye fluorescence, FDSS | activation, % at 10 µM | 11% of 2,800 active | AID 488961;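 active = ratio signal rise beyond 5 SD above unstimulated control wells' mean, seen in both duplicate runs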
Each line names hits and unclear results; the compound was inactive in the other large screens (follow-up assays come after a bar, where shown).

CCCCOc1ccc(S(=O)(=O)N2CCCCCC2)cc1	TRPC6 inhibitor -5.6 | HEK293 MPD ctr-2 inactive | HEK293 MPD ctr 2-2 inactive | TRPC4/MOR mod inactive | TRPC4 ctr inh 2 inactive | TRPC6 block conf 46% | TRPC6 act conf inactive
CCOC(=O)C1=NNC(C(=O)c2ccc(Cl)cc2)C1c1ccccc1 (centres undefined)	none
C=C(C)Cn1c(=O)c2c(nc3n2CCCN3Cc2ccccc2)n(C)c1=O	none
CCCCN(CC)CCCNC(=O)c1cc2c(=O)[nH]c3ccccc3c2s1	none
CCN(CC)c1ccc(Nc2nc(N3CCOCC3)c3ccccc3n2)cc1	TRPC6 inhibitor -5.23 | HEK293 MPD ctr-2 -143.0% | HEK293 MPD ctr 2-2 inactive | TRPC4/MOR mod -32.5% | TRPC4 ctr inh 2 55.5% | TRPC6 block conf inactive | TRPC6 act conf inactive
COCc1nnc(NC(=O)c2cccc(NC(=O)c3ccccc3)c2)s1	none
CCN(CC)CCn1c(=O)n(-c2ccc(Cl)cc2)c(=O)c2c3c(sc21)CN(C)CC3	none
CCOc1ccc(NC(=O)c2c(NC(=O)CN3CCN(C)CC3)sc3c2CCC3)cc1	TRPC6 inhibitor -8.4 | TRPC4 sel inh 2 46% | TRPC4 spec -26% | HEK293 MPD ctr 2-1 inactive | HEK293 MPD ctr-1 -409% | TRPC6 block conf 75% | TRPC6 act conf inactive
CNCCC1Sc2ccccc2Oc2ccccc21 (centres undefined)	TRPC6 inhibitor -5.6 | HEK293 MPD ctr-2 86% | HEK293 MPD ctr 2-2 inactive | TRPC4/MOR mod 41% | TRPC4 ctr inh 2 59% | TRPC6 block conf inactive
COC(=O)[C@@]12CCCCN1[C@H](c1ccc(-c3cccc(Cl)c3)cc1)[C@H]1C(=O)N(C)C(=O)[C@H]12	none
Cc1cccc(C(=O)N=c2c(C#N)cc3c(=O)n4cccc(C)c4nc3n2Cc2ccco2)c1	TRPC6 inhibitor -5.1 | HEK293 MPD ctr-2 124% | HEK293 MPD ctr 2-2 inactive | TRPC4/MOR mod -54% | TRPC4 ctr inh 2 36% | TRPC6 block conf inactive | TRPC6 act conf inactive
CC(C)OCCCN1CN(S(=O)(=O)c2ccc(Cl)cc2)c2nc3ccccc3nc21	none
COc1ccc(-c2cc(=Nc3ccc(C)cc3)c3ccccc3o2)cc1	TRPC6 inhibitor -8.77 | TRPC4 sel inh 2 inactive | TRPC4 spec -11.9% | HEK293 MPD ctr 2-1 inactive | HEK293 MPD ctr-1 inactive | TRPC6 block conf inactive | TRPC6 act conf inactive
CC1=C(OC(=O)c2ccccc2)C(C)(C)C(c2ccc(Br)cc2)OC1=O (centres undefined)	none
COc1ccc(C(O)Cn2ccsc2=NC(C)=O)cc1 (centres undefined)	none
COc1ccc(/C(N)=N/OC(=O)c2ccco2)cc1OC	none
Cc1cc(=O)n2c3ccccc3n(CC(O)CN3CCN(Cc4ccccc4)CC3)c2c1C#N (centres undefined)	TRPC6 inhibitor -9.5 | HEK293 MPD ctr-2 -157% | HEK293 MPD ctr 2-2 inactive | TRPC4/MOR mod -36% | TRPC4 ctr inh 2 65% | TRPC6 block conf inactive | TRPC6 act conf inactive
COc1ccc(CCNC(=O)c2cc3c(=O)n4ccccc4nc3n(CCCN3CCOCC3)c2=N)cc1	TRPC6 inhibitor -7.4 | TRPC4 sel inh 2 inactive | TRPC4 spec inactive | HEK293 MPD ctr 2-1 -64% | HEK293 MPD ctr-1 inactive | TRPC6 block conf inactive | TRPC6 act conf inactive
CCC1CCCCN1CC(O)Cn1c2ccccc2n2c(=O)cc(C)c(C#N)c12 (centres undefined)	TRPC6 inhibitor -7.8 | TRPC4 sel inh 2 78% | TRPC4 spec inactive | HEK293 MPD ctr 2-1 inactive | HEK293 MPD ctr-1 -153% | TRPC6 block conf 57% | TRPC6 act conf inactive
CCOc1ccc(-c2nnc(-c3ccccc3)n2-c2ccccc2)cc1	none
CC(C)c1ccc2c(c1)C1(NN=C(c3ccccc3)S1)C(=O)N2 (centres undefined)	TRPC4 PAM 11, TRPC6 inhibitor -5.7 | HEK293 MPD ctr-2 -150% | HEK293 MPD ctr 2-2 inactive | TRPC4/MOR mod -33% | TRPC4 ctr inh 2 75% | TRPC6 block conf 46% | TRPC6 act conf inactive
CCOC(=O)c1c(CSc2cccs2)n(C)c2cc(Br)c(O)c(CN(C)C)c12	TRPC6 inhibitor -6.4 | HEK293 MPD ctr-2 inactive | HEK293 MPD ctr 2-2 inactive | TRPC4/MOR mod inactive | TRPC4 ctr inh 2 72% | TRPC6 block conf 54% | TRPC6 act conf inactive
CCN(CC)CCN1C(=O)Cn2c(C)c(C)c3cccc1c32	TRPC6 inhibitor -8.4 | TRPC4 sel inh 2 50% | TRPC4 spec -17% | HEK293 MPD ctr 2-1 inactive | HEK293 MPD ctr-1 -254% | HEK293 MPD ctr-2 inactive | HEK293 MPD ctr 2-2 inactive | TRPC4/MOR mod -18% | TRPC4 ctr inh 2 61% | TRPC6 block conf 53% | TRPC6 act conf inactive
CCOCCCn1c(=NC(=O)c2cccs2)c(C#N)cc2c(=O)n3cccc(C)c3nc21	none
O=C(Nc1ccncc1)c1ccc(-c2ccccc2)cc1	none
CCOC(=O)c1ccc2c(c1)nc(-c1ccccn1)n2CC	TRPC6 inhibitor -5.5 | HEK293 MPD ctr-2 inactive | HEK293 MPD ctr 2-2 inactive | TRPC4/MOR mod inactive | TRPC4 ctr inh 2 inactive | TRPC6 block conf inactive | TRPC6 act conf inactive
O=C(NCc1cccnc1)/C(=C/c1ccc(Cl)cc1)NC(=O)c1ccccc1	TRPC6 inhibitor -5.6 | HEK293 MPD ctr-2 inactive | HEK293 MPD ctr 2-2 inactive | TRPC4/MOR mod inactive | TRPC4 ctr inh 2 inactive | TRPC6 block conf inactive | TRPC6 act conf inactive
CCOC(=O)c1sc2ncnc(N3CCN(CC)CC3)c2c1C	TRPC6 inhibitor -5.5 | HEK293 MPD ctr-2 -128% | HEK293 MPD ctr 2-2 inactive | TRPC4/MOR mod -21% | TRPC4 ctr inh 2 41% | TRPC6 block conf inactive | TRPC6 act conf inactive
CC(C)C[C@H](NC(=O)[C@@H]1Cc2ccccc2CN1)C(=O)Nc1ccc(C(C)C)cc1	TRPC6 inhibitor -5.2 | HEK293 MPD ctr-2 inactive | HEK293 MPD ctr 2-2 inactive | TRPC4/MOR mod -12% | TRPC4 ctr inh 2 68% | TRPC6 block conf inactive | TRPC6 act conf inactive
FC(F)Sc1ccc(-n2cc(-c3ccccc3)[n+]3c2CCC3)cc1	none
